Source: PMC10749586 (Nature, 2023)
Where two headings read alike, the source gives them in different places.

Key:
DLBCL cell lines = assay: Cell viability; format: cell-based, human; settings: titrated against constant TCIP1 that kills 50–95% of cells within 72 h
KARPAS422 cells [1] = assay: Cell viability; format: cell-based, human; settings: for fold less-effective cell killing than TCIP1: JQ1 and BI3812 added separately or together, 72 h
[2] = tested on: KARPAS422 cells gene expression; assay: RNA sequencing in KARPAS422 cells; format: cell-based, human
[3] = tested on: primary human tonsillar lymphocytes; assay: Cell viability of primary human tonsillar lymphocytes; format: cell-based; settings: read-out: EC50 of cell viability, 72 h
KARPAS422 cells [4] = assay: Cell cycle and TUNEL analysis; format: cell-based, human; settings: cell-cycle analysis with TUNEL; 100 nM, 24 h
[5] = tested on: MYC, p21, FOXO3, BCL6, BRD4 protein levels; assay: Western blots of target proteins in DLBCL cells; format: cell-based, human
Outline: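 Cells plated at 1 M ml−1 were treated with test compound (e.g., 20 h in KARPAS422). Two million cells were lysed on ice in RIPA (pH 8, 1% SDS, 1 mM DTT) with benzonase for 20 min. Lysates were cleared at 14,000g for 10 min at 4 °C and quantified by Bradford. Immunoblots probed BCL6, BRD4, BCL2, p53, MYC, FOXO3 and p21, with GAPDH as loading control.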

[6] = tested on: BRD4 / Pol II / H3K27ac chromatin occupancy; assay: ChIP-seq; format: cell-based, human
Outline: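 KARPAS422 cells (30 million) received test compound or DMSO, then were crosslinked with 1% formaldehyde for 12 min and quenched with 0.125 M glycine. Nuclei were prepared and immunoprecipitated overnight at 4 °C. Chromatin input was 50 µg for Pol II Ser2/Ser5 phos and 25 µg for H3K27ac, with Drosophila spike-in. Differential peaks: Wald test, Benjamini–Hochberg, padj ≤ 0.05, |log2| ≥ 0.5.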

[7] = Mouse tolerability and pharmacokinetic study; format: in vivo; settings: 10 mg kg^−1 i.p. once daily for 5 days, C57BL/6 mice
SUDHL5 cells = assay: Cell viability in SUDHL5 cells with or without serum starvation; format: cell-based, human
Outline: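 SUDHL5 cells were arrested in G0/G1 by serum starvation, or left unstarved, before test compound addition. Viability was read with PrestoBlue resazurin reagent (1.5 h, fluorescence 560/590 nm). Signal was background-subtracted and normalized to DMSO-treated cells. n = 3 biological replicates, mean ± s.d.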

BCL6 reporter = BCL6 reporter assay in KARPAS422 cells; format: cell-based, human; settings: read-out: EC50 of BCL6 reporter activation, 8 h
Outline: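 KARPAS422 cells were lentivirally transduced with the BCL6 reporter construct and selected. They were then treated with test compound for 8 h, washed in 2.5% FBS/PBS, stained with 7-AAD (1:250 v/v) for live/dead and analysed by flow cytometry. A GFP-positive gate was set from non-transduced cells. The FITC histogram area past threshold, over live cells, was normalized to DMSO.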

BRD4(BD1) = BRD4(BD1) (Homo sapiens, UniProt O60885); assay: ITC binary titration, TCIP1 and BRD4; format: binding; settings: read-out: Kd of BRD4-TCIP1 (binary)
KARPAS422 cells [8] = assay: Annexin V apoptosis assay; format: cell-based, human
Outline: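 KARPAS422 cells (500,000, plated at 1 M ml−1) were exposed to test compound for the stated times and doses, then harvested on ice and washed twice. They were stained with 7-AAD plus FITC-annexin V for 15 min at room temperature and read immediately by flow cytometry. Gates came from single-stain and no-stain controls. Kinetics used 2–6 biological replicates, mean ± s.d.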

OCILY19 cells = assay: Cell viability of OCILY19 cells; format: cell-based, human; settings: OCILY19, no detectable BCL6
[9] = molecular target: BRD4(BD1)-TCIP1-BCL6(BTB) ternary complex (Homo sapiens, UniProt O60885+P41182, C67R/C84N/C8Q); assay: Biolayer interferometry of ternary complex; format: binding
Outline: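 Biolayer interferometry used biotinylated BCL6(BTB)-AviTag (100 nM) loaded on streptavidin tips. Wells held tag-cleaved BRD4(BD1) (50 µM, excess) with test compound titrated from 5.5 nM to 12 µM, at 25 °C. Steps were 300 s association, 300 s dissociation and 30 s baseline. Off-rate came from dissociation curves at 7–8 doses, n = 3 independent replicates, mean ± s.d.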

[10] = tested on: MYC, p21, FOXO3, BCL6, BRD4 protein levels; settings: BET/BRD4 inhibitor; cited from earlier work
[11] = 2 h, 10 nM, out of 51,678 consensus peaks

Compound: CNC(=O)COc1cc2cc(Nc3nc(N4CCC(C(=O)N(C)C)CC4)ncc3Cl)cc(OC)c2n(C)c1=O [BI3812]
- rescue of TCIP1-induced cell death by competitive titration (DLBCL cell lines): prevented death by TCIP1
- fold less-effective cell killing than TCIP1 (KARPAS422 cells [1]): 100–1,000 fold

Compound: CNC(=O)COc1cc2cc(Nc3nc(N4CCC(C(=O)NCCCCCCCNC(=O)C[C@@H]5N=C(c6ccc(Cl)cc6)c6c(sc(C)c6C)-n6c(C)nnc65)CC4)ncc3Cl)cc(OC)c2n(C)c1=O [TCIP1]
- number of genes induced at early timepoints ([2]; 10 nM, 1, 2 and 4 h, KARPAS422): approximately 140 genes
- number of genes with increased expression ([2]; 10 nM, 20 h, KARPAS422): 1,654 genes
- number of genes with reduced expression ([2]; 10 nM, 20 h, KARPAS422): 1,347 genes
- time to upregulation of the long isoform of BCL6 mRNA ([2]; RT-qPCR, 10 nM): 1 to 2 h
- EC50 [3]: ~210 nM
- cell-cycle effect (KARPAS422 cells [4]): induced both a G1/S and G2/M block in the cell cycle
- time to FOXO3 activation ([5]; 10 nM): ≤ 2 h
- effect on BRD4 protein levels ([5]; 20 h, KARPAS422): did not change substantially
- time to reduction of MYC protein levels ([5]; after addition of drug): ≤ 2 h
- concentration from which MYC levels are reduced ([5]; western blot, DLBCL cells): less than 1 nM
- concentration that activates FOXO3 ([5]; western blot, DLBCL cells): 0.5 nM
- concentration inducing the BCL6L isoform ([5]; western blot, Fig. 4k): ≤ 1 nM
- H3K27ac peaks decreased [6, 11]: 70 peaks
- H3K27ac peaks increased [6, 11]: 126 peaks
- increase of BRD4 binding over genomic BCL6-binding sites ([6]; ChIP-seq): 50%
- BRD4 levels increase at promoters of upregulated genes ([6]; ChIP-seq, 1 h of TCIP1 addition): approximately 150%
- body weight change [7]: no significant changes in mouse body weight
- histology (haematoxylin and eosin) of lung and spleen [7]: did not reveal noticeable abnormalities
- EC50 (SUDHL5 cells; read-out: EC50 of cell viability after G0/G1 arrest, SUDHL5, serum starvation): 0.25 nM
- EC50 (SUDHL5 cells; read-out: EC50 of cell viability without arrest, SUDHL5, no serum starvation): 3.2 nM
- EC50 (BCL6 reporter): 5 nM
- Kd (BRD4(BD1)): 5080 nM
- EC50 (KARPAS422 cells [1]; read-out: EC50 of cell viability, KARPAS422, 72 h after addition of drug): 1.3 nM
- time to detectable apoptosis (KARPAS422 cells [8]): 4 to 8 h
- response in cell viability (OCILY19 cells): little or no response compared with controls
- off-rate of ternary complex [9]: 26 ms^−1

Compound: Cc1sc2c(c1C)C(c1ccc(Cl)cc1)=N[C@@H](CC(=O)OC(C)(C)C)c1nnc(C)n1-2 [JQ1]
- drug level at which MYC expression is reduced [10]: 500 nM
- rescue of TCIP1-induced cell death by competitive titration (DLBCL cell lines): prevented death by TCIP1
- fold less-effective cell killing than TCIP1 (KARPAS422 cells [1]): 100–1,000 fold
